In ChEMBL document CHEMBL4732226, “Discovery of a potent G-protein-coupled receptor 119 agonist for the treatment of type 2 diabetes” (Bioorg Med Chem, 2021):

Key:
[1] = Toxicity in female Wistar rat assessed as ratio of spleen to body weight at 100 mg/kg, po after 28 days (reference value: 0.244 +/- 0.032); format: organism-based; conditions: in vivo, 672 h, time 28 day
[2] = biological target: T1, Glucose-dependent insulinotropic receptor (Homo sapiens) (UniProt Q8TDV5); assay: Agonist activity at human GPR119 stably transfected in CHO-K1 cells assessed as increase in cAMP stimulation after 1 hr by enzyme immunoassay relative to AR231453; format: functional, cell-based; conditions: filed as agonist
T1 sequence (whole entry): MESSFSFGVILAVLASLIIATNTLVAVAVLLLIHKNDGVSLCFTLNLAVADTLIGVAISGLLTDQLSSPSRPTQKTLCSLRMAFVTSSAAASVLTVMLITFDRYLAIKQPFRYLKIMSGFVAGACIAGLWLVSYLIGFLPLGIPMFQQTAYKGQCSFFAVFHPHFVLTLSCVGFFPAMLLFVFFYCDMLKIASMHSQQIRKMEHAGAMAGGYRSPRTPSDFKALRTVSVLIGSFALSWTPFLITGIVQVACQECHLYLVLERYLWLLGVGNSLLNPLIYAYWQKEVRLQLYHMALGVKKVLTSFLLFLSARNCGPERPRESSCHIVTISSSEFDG

[3] = Toxicity in male Wistar rat assessed as ratio of testes to body weight at 100 mg/kg, po after 28 days (reference value: 1.248 +/- 0.073); format: organism-based; conditions: in vivo, 672 h, time 28 day
[4] = Toxicity in male Wistar rat assessed as urea level at 100 mg/kg, po after 28 days (reference value: 58.14 +/- 9.13 mg/dl); format: organism-based; conditions: in vivo, 672 h, time 28 day
[5] = Toxicity in male Wistar rat assessed as creatinine level at 400 mg/kg, po after 28 days (reference value: 0.61 +/- 0.04 mg/dl); format: organism-based; conditions: in vivo, 672 h, time 28 day
[6] = Toxicity in female Wistar rat assessed as ratio of adrenals to body weight at 200 mg/kg, po after 28 days (reference value: 0.045 +/- 0.007); format: organism-based; conditions: in vivo, 672 h, time 28 day
[7] = Toxicity in female Wistar rat assessed as ratio of heart to body weight at 400 mg/kg, po after 28 days (reference value: 0.38 +/- 0.037); format: organism-based; conditions: in vivo, 672 h, time 28 day
[8] = Toxicity in female Wistar rat assessed as ratio of adrenals to body weight at 100 mg/kg, po after 28 days (reference value: 0.045 +/- 0.007); format: organism-based; conditions: in vivo, 672 h, time 28 day
[9] = Toxicity in male Wistar rat assessed as ratio of kidney to body weight at 100 mg/kg, po after 28 days (reference value: 0.787 +/- 0.078); format: organism-based; conditions: in vivo, 672 h, time 28 day
[10] = Toxicity in male Wistar rat assessed as ALT level at 100 mg/kg, po after 28 days (reference value: 30.47 +/- 2.63 U/L); format: organism-based; conditions: in vivo, 672 h, time 28 day
[11] = Toxicity in female Wistar rat assessed as ratio of heart to body weight at 100 mg/kg, po after 28 days (reference value: 0.38 +/- 0.037); format: organism-based; conditions: in vivo, 672 h, time 28 day
[12] = Toxicity in male Wistar rat assessed as ratio of kidney to body weight at 200 mg/kg, po after 28 days (reference value: 0.787 +/- 0.078); format: organism-based; conditions: in vivo, 672 h, time 28 day
[13] = Toxicity in female Wistar rat assessed as neurobehavioral changes at 400 mg/kg, po after 28 days; format: organism-based; conditions: in vivo, 672 h, time 28 day
Procedure, shortened: (§1)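 Repeated-dose oral toxicity by gavage in Wistar rats, 10 males and 10 females per group, given 100, 200 or 400 mg/kg once daily for 28 days. Endpoints were clinical signs, mortality, neurobehaviour, food intake, ophthalmic examination and body weight. Animals were sacrificed on day 29 for blood biochemistry, organ-to-body weight ratios and histopathology.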

[14] = Toxicity in male Wistar rat assessed as ratio of testes to body weight at 200 mg/kg, po after 28 days (reference value: 1.248 +/- 0.073); format: organism-based; conditions: in vivo, 672 h, time 28 day
[15] = Toxicity in female Wistar rat assessed as ratio of ovaries to body weight at 100 mg/kg, po after 28 days (reference value: 0.091 +/- 0.009); format: organism-based; conditions: in vivo, 672 h, time 28 day
[16] = Toxicity in female Wistar rat assessed as mortality up to 400 mg/kg, po after 28 days; format: organism-based; conditions: in vivo, 672 h, time 28 day; procedure, shortened: as §1
[17] = Toxicity in male Wistar rat assessed as ratio of spleen to body weight at 200 mg/kg, po after 28 days (reference value: 0.206 +/- 0.026); format: organism-based; conditions: in vivo, 672 h, time 28 day
[18] = Toxicity in female Wistar rat assessed as albumin level at 400 mg/kg, po after 28 days (reference value: 3.57 +/- 0.14 g.dl); format: organism-based; conditions: in vivo, 672 h, time 28 day
[19] = Toxicity in female Wistar rat assessed as ALT level at 400 mg/kg, po after 28 days (reference value: 21.28 +/- 2.31 U/L); format: organism-based; conditions: in vivo, 672 h, time 28 day
[20] = AUC(0 to t) in Sprague-Dawley rat at 25 mg/kg, po up to 24 hrs; format: ADME, organism-based; set-up: route oral, dose 25 mg/kg, time <=24; conditions: in vivo
Procedure, shortened: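 Male SD rats fasted overnight, water ad libitum, fed 4 h after dosing. Single oral gavage of 25 mg/kg as a homogeneous suspension in 0.5% Tween 80 in 0.5% Na-CMC. Blood drawn into Na-heparin tubes at 0.25, 0.5, 1, 2, 4, 6, 8 and 24 h; plasma stored at -70°C. Parameters by non-compartmental analysis, with C0 taken as zero and BLQ samples set to zero.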

[21] = Toxicity in female Wistar rat assessed as globulin level at 100 mg/kg, po after 28 days (reference value: 2.44 +/- 0.18 g/dl); format: organism-based; conditions: in vivo, 672 h, time 28 day
[22] = Toxicity in male Wistar rat assessed as glucose level at 200 mg/kg, po after 28 days (reference value: 89.02 +/- 13.41 mg/dl); format: organism-based; conditions: in vivo, 672 h, time 28 day
[23] = Toxicity in female Wistar rat assessed as reduction in body weight at 100 to 400 mg/kg, po after 28 days; format: organism-based; conditions: in vivo, 672 h, dose 100-400 mg/kg, time 28 day; procedure, shortened: as §1
[24] = Toxicity in male Wistar rat assessed as ratio of spleen to body weight at 100 mg/kg, po after 28 days (reference value: 0.206 +/- 0.026); format: organism-based; conditions: in vivo, 672 h, time 28 day
[25] = Toxicity in female Wistar rat assessed as ophthalmic examination at 400 mg/kg, po after 28 days; format: organism-based; conditions: in vivo, 672 h, time 28 day; procedure, shortened: as §1
[26] = Toxicity in female Wistar rat assessed as AST level at 100 mg/kg, po after 28 days (reference value: 128.84 +/- 21.42 U/L); format: organism-based; conditions: in vivo, 672 h, time 28 day
[27] = Toxicity in male Wistar rat assessed as globulin level at 100 mg/kg, po after 28 days (reference value: 2.62 +/- 0.12 g/dl); format: organism-based; conditions: in vivo, 672 h, time 28 day
[28] = Toxicity in female Wistar rat assessed as creatinine level at 200 mg/kg, po after 28 days (reference value: 0.6 +/- 0.04 mg/dl); format: organism-based; conditions: in vivo, 672 h, time 28 day
[29] = AUC(0 to t) in Beagle dog at 10 mg/kg, po up to 24 hrs; format: ADME, organism-based, Canis lupus familiaris; set-up: route oral, dose 10 mg/kg, time <=24; conditions: in vivo
Procedure, shortened: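 Single oral dose at 10 mg/kg given to male Wistar rats and to Beagle dogs; bioavailability also determined in both species.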

[30] = Toxicity in male Wistar rat assessed as ratio of adrenals to body weight at 200 mg/kg, po after 28 days (reference value: 0.020 +/- 0.003); format: organism-based; conditions: in vivo, 672 h, time 28 day

Compound Cc1c(Oc2cccc(/C=C3\SC(=O)NC3=O)c2)ncnc1OC1CCN(C(=O)OC(C)(C)C)CC1 has a Ratio [1] of 0.241, an Emax [2] of 160% and a Ratio [3] of 1.228. The Activity [4] was 55.36 mg/dL, the Activity [5] was 0.57 mg/dL and the Ratio [6] was 0.044. It also gave a Ratio [7] of 0.367, a Ratio [8] of 0.046 and a Ratio [9] of 0.831. It also gave an Activity [10] of 28.9 U/L, a Ratio [11] of 0.41 and a Ratio [12] of 0.847. The Activity [13] was “Non-Toxic”, the Ratio [14] was 1.289 and the Ratio [15] was 0.089. For the same compound, the Activity [16] was “Non-Toxic”, the Ratio [17] was 0.22 and the Activity [18] was 3.57 g/dL. The Activity [19] was 23.3 U/L, the AUC(0-t) at 24 h [20] was 19.1 µg·h/mL and the Activity [21] was 2.39 g/dL. The Activity [22] was 75.19 mg/dL, the Activity [23] was “Non-Toxic” and the Ratio [24] was 0.222. The Activity [25] was “Non-Toxic”, the Activity [26] was 120.42 U/L and the Activity [27] was 2.5 g/dL. It also gave an Activity [28] of 0.66 mg/dL, an AUC(0-t) at 24 h [29] of 14.9 µg·h/mL and a Ratio [30] of 0.023.
